Experimental data as given in ChEMBL document CHEMBL3045304, “Sesquiterpene lactones with potential use as natural herbicide models. 2. guaianolides” (2000).
Activity calls are given as the source filed them. The calls are words filed in the database; no cut-off is given here.

How the values were obtained:
Lepidium sativum [1] = test: Inhibition of root length of Lepidium sativum at 0.1 mM or 1 mM after 4 days relative to untreated control
Lepidium sativum [2] = test: Inhibition of hypocotyl length of Lepidium sativum at 0.1 mM or 1 mM after 5 days relative to untreated control; format: functional
Lactuca sativa [3] = test: Inhibition of germination of Lactuca sativa cv. Roman (lettuce) at 0.1 mM or 1 mM after 5 days relative to untreated control; format: functional
Summary of the method: (§1)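 Lettuce and tomato seeds, 25 per dish on filter paper, received 5 mL test solution. Incubation was 5 days in the dark at 25 °C, with four replicates per concentration. Solutions were made at 10^-3 or 10^-4 M in 10 mM MES, diluted serially, and adjusted to pH 6.0. Parallel controls were run. Results are % difference from control.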

Triticum aestivum [4] = test: Inhibition of germination of Triticum aestivum cv. Cortex (wheat) at 0.1 mM or 1 mM after 5 days relative to untreated control; format: functional
Summary of the method: (§2)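 Wheat: 10 seeds per dish on filter paper with 5 mL test solution, 5 days in the dark at 25 °C, 10 replicates per concentration. Stock test solutions were 10^-3 or 10^-4 M in 10 mM MES, with lower levels made by dilution, all at pH 6.0. Parallel controls were run. Output is % difference from control.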

Solanum lycopersicum [5] = test: Inhibition of germination of Solanum lycopersicum cv. Tres Cantos (tomato) at 0.1 mM or 1 mM after 5 days relative to untreated control; format: functional
Summary of the method: as §1

Solanum lycopersicum [6] = test: Stimulation of root length of Solanum lycopersicum cv. Tres Cantos (tomato) at 0.1 mM or 1 mM after 5 days relative to untreated control; format: functional
Summary of the method: as §1

Solanum lycopersicum [7] = test: Stimulation of hypocotyl length of Solanum lycopersicum cv. Tres Cantos (tomato) at 0.1 mM or 1 mM after 5 days relative to untreated control; format: functional
Summary of the method: as §1

Triticum aestivum [8] = test: Stimulation of germination of Triticum aestivum cv. Cortex (wheat) at 0.1 mM or 1 mM after 5 days relative to untreated control; format: functional
Summary of the method: as §2

Solanum lycopersicum [9] = test: Stimulation of germination of Solanum lycopersicum cv. Tres Cantos (tomato) at 0.1 mM or 1 mM after 5 days relative to untreated control; format: functional
Summary of the method: as §1

Lepidium sativum [10] = test: Inhibition of germination of Lepidium sativum at 0.1 mM or 1 mM after 4 days relative to untreated control
Solanum lycopersicum [11] = test: Inhibition of root length of Solanum lycopersicum cv. Tres Cantos (tomato) at 0.1 mM or 1 mM after 5 days relative to untreated control; format: functional
Summary of the method: as §1

Lepidium sativum [12] = test: Stimulation of root length of Lepidium sativum at 0.1 mM or 1 mM after 5 days relative to untreated control; format: functional
Allium cepa [13] = test: Stimulation of germination of Allium cepa cv. Valenciana (onion) at 0.1 mM or 1 mM after 5 days relative to untreated control; format: functional
Triticum aestivum [14] = test: Inhibition of root length of Triticum aestivum cv. Cortex (wheat) at 0.1 mM or 1 mM after 5 days relative to untreated control; format: functional
Summary of the method: as §2

Triticum aestivum [15] = test: Stimulation of root length of Triticum aestivum cv. Cortex (wheat) at 0.1 mM or 1 mM after 5 days relative to untreated control; format: functional
Summary of the method: as §2

Lactuca sativa [16] = test: Inhibition of root length of Lactuca sativa cv. Roman (lettuce) at 0.1 mM or 1 mM after 5 days relative to untreated control; format: functional
Summary of the method: as §1

Allium cepa [17] = test: Stimulation of hypocotyl length of Allium cepa cv. Valenciana (onion) at 0.1 mM or 1 mM after 7 days relative to untreated control
Lactuca sativa [18] = test: Stimulation of germination of Lactuca sativa cv. Roman (lettuce) at 0.1 mM or 1 mM after 5 days relative to untreated control; format: functional
Summary of the method: as §1

Solanum lycopersicum [19] = test: Inhibition of hypocotyl length of Solanum lycopersicum cv. Tres Cantos (tomato) at 0.1 mM or 1 mM after 5 days relative to untreated control; format: functional
Summary of the method: as §1

Lactuca sativa [20] = test: Stimulation of root length of Lactuca sativa cv. Roman (lettuce) at 0.1 mM or 1 mM after 5 days relative to untreated control; format: functional
Summary of the method: as §1

Allium cepa [21] = test: Inhibition of root length of Allium cepa cv. Valenciana (onion) at 0.1 mM or 1 mM after 5 days relative to untreated control; format: functional
Lactuca sativa [22] = test: Inhibition of hypocotyl length of Lactuca sativa cv. Roman (lettuce) at 0.1 mM or 1 mM after 5 days relative to untreated control; format: functional
Summary of the method: as §1

Allium cepa [23] = test: Inhibition of hypocotyl length of Allium cepa cv. Valenciana (onion) at 0.1 mM or 1 mM after 7 days relative to untreated control
Lactuca sativa [24] = test: Stimulation of hypocotyl length of Lactuca sativa cv. Roman (lettuce) at 0.1 mM or 1 mM after 5 days relative to untreated control; format: functional
Summary of the method: as §1

Triticum aestivum [25] = test: Stimulation of hypocotyl length of Triticum aestivum cv. Cortex (wheat) at 0.1 mM or 1 mM after 5 days relative to untreated control; format: functional
Summary of the method: as §2

Allium cepa [26] = test: Inhibition of germination of Allium cepa cv. Valenciana (onion) at 0.1 mM or 1 mM after 5 days relative to untreated control; format: functional
Lepidium sativum [27] = test: Stimulation of hypocotyl length of Lepidium sativum at 0.1 mM or 1 mM after 5 days relative to untreated control; format: functional
Triticum aestivum [28] = test: Inhibition of hypocotyl length of Triticum aestivum cv. Cortex (wheat) at 0.1 mM or 1 mM after 5 days relative to untreated control; format: functional
Summary of the method: as §2

Allium cepa [29] = test: Stimulation of root length of Allium cepa cv. Valenciana (onion) at 0.1 mM or 1 mM after 7 days relative to untreated control

Row | Structure (SMILES) | inhibition (Lepidium sativum [1]) | inhibition (Lepidium sativum [2]) | inhibition (Lactuca sativa [3]) | Activity (Solanum lycopersicum [6]) | Activity (Solanum lycopersicum [7]) | Activity (Triticum aestivum [8]) | Activity (Solanum lycopersicum [9]) | Activity (Lepidium sativum [10]) | inhibition (Lepidium sativum [10]) | inhibition (Solanum lycopersicum [11]) | Activity (Lepidium sativum [12]) | Activity (Allium cepa [13]) | Activity (Triticum aestivum [15]) | Activity (Allium cepa [17]) | Activity (Lactuca sativa [18]) | inhibition (Solanum lycopersicum [19]) | Activity (Lactuca sativa [20]) | inhibition (Allium cepa [21]) | inhibition (INH) (Lactuca sativa [22]) [%] | inhibition (Allium cepa [23]) | further results
1 | C=C1CC[C@H]2C(=C)CC[C@@H]3[C@H](OC(=O)[C@]3(O)CO)[C@@H]12 | inactive | inactive | inactive | inactive | inactive | <20% | <20% | inactive | inactive | inactive | inactive | inactive | inactive | inactive | inactive | inactive | inactive | inactive | <20 | inactive | inhibition (INH) (Triticum aestivum [4]): <20%; inhibition (INH) (Solanum lycopersicum [5]): <20%; inhibition (Triticum aestivum [14]): inactive; inhibition (Lactuca sativa [16]): inactive; Activity (Lactuca sativa [24]): <20%; Activity (Triticum aestivum [25]): inactive; inhibition (Allium cepa [26]): inactive; Activity (Lepidium sativum [27]): inactive; inhibition (Triticum aestivum [28]): inactive; Activity (Allium cepa [29]): inactive
2 | C=C1C(=O)O[C@H]2[C@H]1C[C@@H](O)C(=C)[C@@H]1C[C@@H](O)C(=C)[C@@]12O | inactive | inactive | inactive | inactive | inactive | inactive | <20% | inactive | inactive | inactive | inactive | inactive | 20% | inactive | inactive | inactive | 20% | inactive | <20 | inactive | inhibition (Triticum aestivum [4]): inactive; inhibition (INH) (Solanum lycopersicum [5]): <20%; inhibition (INH) (Triticum aestivum [14]): 20%; inhibition (INH) (Lactuca sativa [16]): 20%; Activity (Lactuca sativa [24]): <20%; Activity (Triticum aestivum [25]): 20%; inhibition (Allium cepa [26]): inactive; Activity (Lepidium sativum [27]): inactive; inhibition (INH) (Triticum aestivum [28]): 20%; Activity (Allium cepa [29]): inactive
3 | C=C1CC[C@H]2[C@H](C)C(=O)O[C@@H]2[C@@]2(O)C(=C)[C@H](O)C[C@@H]12 | inactive | inactive | inactive | inactive | inactive | inactive | inactive | inactive | inactive | inactive | inactive | inactive | inactive | inactive | inactive | inactive | <20% | inactive | 20 | inactive | inhibition (Triticum aestivum [4]): inactive; inhibition (Solanum lycopersicum [5]): inactive; inhibition (Triticum aestivum [14]): inactive; inhibition (INH) (Lactuca sativa [16]): <20%; Activity (Lactuca sativa [24]): 20%; Activity (Triticum aestivum [25]): 20%; inhibition (Allium cepa [26]): inactive; Activity (Lepidium sativum [27]): inactive; inhibition (INH) (Triticum aestivum [28]): 20%; Activity (Allium cepa [29]): inactive
